Source: ChEMBL document CHEMBL5329183, “Naphthylthiazoles: a class of broad-spectrum antifungals” (RSC Med Chem, 2023)
Converted amounts (≈) assume the structure as drawn. The source made the active and inactive calls. The calls are words filed in the database; no cut-off is given here.

Assays:
Clostridioides difficile = test: Antibacterial activity against Clostridium difficile ATCC BAA1870 assessed as inhibition of bacterial growth; assay type: functional
Escherichia coli [1] = test: Antibacterial activity against wild type Escherichia coli BW25113 assessed as inhibition of bacterial growth; assay type: functional
Staphylococcus aureus = test: Antibacterial activity against Methicillin-resistant Staphylococcus aureus USA300 assessed as inhibition of bacterial growth; assay type: functional
Escherichia coli [2] = test: Antibacterial activity against Escherichia coli JW55031 harboring tolC mutant assessed as inhibition of bacterial growth; assay type: functional
Candida albicans [3] = test: Antifungal activity against wild type Candida albicans SC5314 assessed as inhibition of fungal growth; assay type: functional
Aspergillus fumigatus [4] = test: Antifungal activity against Aspergillus fumigatus NR 35303 assessed as inhibition of fungal growth incubated for 24 hrs by broth microdilution method; assay type: functional
In short: (§1)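 Broth microdilution per CLSI guidelines against clinical isolates, incubated at 35 °C for 24 h (Candida, Aspergillus) or 48 h (Cryptococcus). MIC was the lowest concentration giving 50% growth inhibition.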

Aspergillus fumigatus [5] = test: Antifungal activity against Aspergillus fumigatus NR 35304 assessed as inhibition of fungal growth incubated for 24 hrs by broth microdilution method; assay type: functional; in short: as §1
Lactobacillus gasseri = test: Antibacterial activity against Lactobacillus gasseri HM400 assessed as inhibition of bacterial growth; assay type: toxicity, organism-based
[6] = Antifungal activity against Cryptococcus gattii NR 43213 assessed as inhibition of fungal growth incubated for 48 hrs by broth microdilution method; assay type: functional, Cryptococcus gattii VGI; in short: as §1
Nakaseomyces glabratus [7] = test: Antifungal activity against Candida glabrata ATCC MYA2950 assessed as inhibition of fungal growth incubated for 24 hrs by broth microdilution method; assay type: functional
In short: (§2)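 Clinical isolate; CLSI broth microdilution over a range of concentrations (media listed: RPMI 1640, MOPS, YPD). MIC taken as lowest concentration giving 50% growth inhibition after 24 h at 35 °C.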

Cryptococcus neoformans [8] = test: Antifungal activity against Cryptococcus neoformans NR 41300 assessed as inhibition of fungal growth incubated for 48 hrs by broth microdilution method; assay type: functional
In short: (§3)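 Clinical isolate; CLSI broth microdilution over a range of concentrations (media listed: RPMI 1640, MOPS, YPD). MIC read as lowest concentration inhibiting growth by 50% after 48 h incubation at 35 °C.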

[9] = Antibacterial activity against Lactobacillus casei HM334 assessed as inhibition of bacterial growth; assay type: toxicity; conditions: lacticaseibacillus casei
Candida parapsilosis [10] = test: Antifungal activity against Candida parapsilosis CAB 502638 assessed as inhibition of fungal growth incubated for 24 hrs by broth microdilution method; assay type: functional; conditions: Lodderomyces parapsilosis; in short: as §1
Cryptococcus neoformans [11] = test: Antifungal activity against Cryptococcus neoformans NR 48773 assessed as inhibition of fungal growth incubated for 48 hrs by broth microdilution method; assay type: functional; in short: as §3
Cryptococcus neoformans [12] = test: Antifungal activity against Cryptococcus neoformans NR 48771 assessed as inhibition of fungal growth incubated for 48 hrs by broth microdilution method; assay type: functional; in short: as §3
Candida albicans [13] = test: Antifungal activity against Candida albicans ATCC 10231 assessed as inhibition of fungal growth incubated for 24 hrs by broth microdilution method; assay type: functional; in short: as §1
[Candida] auris [14] = Antifungal activity against Candida auris 381 assessed as inhibition of fungal growth incubated for 24 hrs by broth microdilution method; assay type: functional; conditions: Candidozyma auris; in short: as §2
Cryptococcus neoformans [15] = test: Antibiofilm activity against Cryptococcus neoformans NR 41300 assessed as inhibition of biofilm formation at 0.5xMIC measured after 48 hrs by crystal violet staining based analysis; assay type: functional
In short: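 Overnight C. neoformans was washed twice in PBS and adjusted to 105 cells per mL in RPMI. Cells were exposed to compound at 0.5 × MIC for 48 h at 35 °C. Biofilm was rinsed, dried, stained with 0.1% crystal violet, and the dye extracted with glacial acetic acid; OD595 readout.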

Cryptococcus neoformans [16] = test: Anti-cryptococcal activity against Cryptococcus neoformans NR 41300 infected in mouse J774 cells assessed as log reduction of intracellular fungal colony forming unit at 4 ug/ml measured after 24 hrs; assay type: functional; conditions: dose 4 µg/ml
In short: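 C. neoformans NR-41300 was grown 48 h in YPD, washed, and used to infect J774 macrophages at MOI ~100:1 for 1 h, followed by PBS washes. Compounds at 4 μg mL−1 (triplicate) were applied for 22 h at 37 °C, 5% CO2. Extracellular yeast were killed with amphotericin B 1 μg mL−1 for 1 h. Cells were lysed in 0.1% Triton X-100 and plated on YPD agar for 48 h at 37 °C; readout log10 CFU mL−1.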

Nakaseomyces glabratus [17] = test: Antifungal activity against Candida glabrata ATCC 66032 assessed as inhibition of fungal growth incubated for 24 hrs by broth microdilution method; assay type: functional; in short: as §2
Cryptococcus neoformans [18] = test: Antifungal activity against Cryptococcus neoformans NR 48767 assessed as inhibition of fungal growth incubated for 48 hrs by broth microdilution method; assay type: functional; in short: as §3
[19] = Antifungal activity against Cryptococcus gattii NR 43214 assessed as inhibition of fungal growth incubated for 48 hrs by broth microdilution method; assay type: functional, Cryptococcus gattii VGI; in short: as §1
[Candida] auris [20] = Antifungal activity against Candida auris 382 assessed as inhibition of fungal growth incubated for 24 hrs by broth microdilution method; assay type: functional; conditions: Candidozyma auris; in short: as §2
[21] = Antibacterial activity against Lactobacillus crispatus HM370 assessed as inhibition of bacterial growth; assay type: toxicity
Cryptococcus neoformans [22] = test: Antifungal activity against Cryptococcus neoformans NR 48770 assessed as inhibition of fungal growth incubated for 48 hrs by broth microdilution method; assay type: functional; in short: as §3
Candida albicans [23] = test: Antifungal activity against Candida albicans NR 29448 assessed as inhibition of fungal growth incubated for 24 hrs by broth microdilution method; assay type: functional; in short: as §2
[24] = Antifungal activity against Cryptococcus gattii NR 43209 assessed as inhibition of fungal growth incubated for 48 hrs by broth microdilution method; assay type: functional, Cryptococcus gattii VGI; in short: as §1
Cryptococcus neoformans [25] = test: Antifungal activity against Cryptococcus neoformans NR 41299 assessed as inhibition of fungal growth incubated for 48 hrs by broth microdilution method; assay type: functional; in short: as §3
[Candida] auris [26] = Antifungal activity against Candida auris 383 assessed as inhibition of fungal growth incubated for 24 hrs by broth microdilution method; assay type: functional; conditions: Candidozyma auris; in short: as §2
Cryptococcus neoformans [27] = test: Antifungal activity against Cryptococcus neoformans NR 41298 assessed as inhibition of fungal growth incubated for 48 hrs by broth microdilution method; assay type: functional; in short: as §3
Candida parapsilosis [28] = test: Antifungal activity against Candida parapsilosis ATCC 22019 assessed as inhibition of fungal growth incubated for 24 hrs by broth microdilution method; assay type: functional; conditions: Lodderomyces parapsilosis; in short: as §2
[29] = Antifungal activity against Cryptococcus gattii NR 43210 assessed as inhibition of fungal growth incubated for 48 hrs by broth microdilution method; assay type: functional, Cryptococcus gattii VGI; in short: as §1
Pichia kudriavzevii [30] = test: Antifungal activity against Candida krusei CAB 396420 assessed as inhibition of fungal growth incubated for 24 hrs by broth microdilution method; assay type: functional; in short: as §1
[31] = Antifungal activity against Cryptococcus gattii NR 43216 assessed as inhibition of fungal growth incubated for 48 hrs by broth microdilution method; assay type: functional, Cryptococcus gattii VGI; in short: as §1
Pichia kudriavzevii [32] = test: Antifungal activity against Candida krusei ATCC 34135 assessed as inhibition of fungal growth incubated for 24 hrs by broth microdilution method; assay type: functional; in short: as §1

Cc1nc(-c2ccc3ccccc3c2)sc1-c1nnc(N2CCC(N)C2)o1 (configuration not stated)
MIC (Clostridioides difficile): > 64 µg/mL
MIC (Escherichia coli [1]): > 64 µg/mL
MIC (Staphylococcus aureus): > 64 µg/mL
MIC (Escherichia coli [2]): > 64 µg/mL
MIC (Candida albicans [3]): 8 µg/mL (≈ 21.2 µM)

CCC(C)n1ncn(-c2ccc(N3CCN(c4ccc(OCC5COC(Cn6cncn6)(c6ccc(Cl)cc6Cl)O5)cc4)CC3)cc2)c1=O (configuration not stated) [ITRACONAZOLE]
MIC (Aspergillus fumigatus [4]): 1 µg/mL (≈ 1.42 µM)
MIC (Aspergillus fumigatus [5]): 1 µg/mL (≈ 1.42 µM)

Cc1nc(-c2ccc3ccccc3c2)sc1-c1nnc(N2CCC[C@@H]2C(N)=O)o1
MIC (Clostridioides difficile): > 64 µg/mL
MIC (Escherichia coli [1]): > 64 µg/mL
MIC (Staphylococcus aureus): > 64 µg/mL
MIC (Escherichia coli [2]): > 64 µg/mL
MIC (Candida albicans [3]): > 64 µg/mL

CCNc1nnc(-c2sc(-c3ccc4ccccc4c3)nc2C)o1
MIC (Clostridioides difficile): 64 µg/mL (≈ 190 µM)
MIC (Escherichia coli [1]): > 64 µg/mL
MIC (Staphylococcus aureus): 64 µg/mL (≈ 190 µM)
MIC (Escherichia coli [2]): 64 µg/mL (≈ 190 µM)
MIC (Candida albicans [3]): > 64 µg/mL

Cc1nc(-c2ccc3ccccc3c2)sc1-c1nnc(N2CCC[C@@H]2CO)o1
MIC (Clostridioides difficile): 16 µg/mL (≈ 40.8 µM)
MIC (Escherichia coli [1]): > 64 µg/mL
MIC (Staphylococcus aureus): > 64 µg/mL
MIC (Escherichia coli [2]): > 64 µg/mL
MIC (Candida albicans [3]): > 64 µg/mL

GENTAMICIN
MIC (Escherichia coli [1]): < 0.5 µg/mL
MIC (Escherichia coli [2]): < 0.5 µg/mL

Cc1nc(-c2ccc3ccccc3c2)sc1-c1nnc(N2CCC[C@H]2CO)o1
MIC (Clostridioides difficile): > 64 µg/mL
MIC (Escherichia coli [1]): > 64 µg/mL
MIC (Staphylococcus aureus): > 64 µg/mL
MIC (Escherichia coli [2]): > 64 µg/mL
MIC (Candida albicans [3]): > 64 µg/mL

CC(=O)NC[C@H]1CN(c2ccc(N3CCOCC3)c(F)c2)C(=O)O1 [LINEZOLID]
MIC (Clostridioides difficile): 1 µg/mL (≈ 2.96 µM)
MIC (Escherichia coli [1]): > 64 µg/mL
MIC (Staphylococcus aureus): 1 µg/mL (≈ 2.96 µM)
MIC (Escherichia coli [2]): 8 µg/mL (≈ 23.7 µM)

OC(Cn1cncn1)(Cn1cncn1)c1ccc(F)cc1F [FLUCONAZOLE]
MIC (Lactobacillus gasseri): > 128 µg/mL
MIC [6]: 2 µg/mL (≈ 6.53 µM)
MIC (Nakaseomyces glabratus [7]): 16 µg/mL (≈ 52.2 µM)
MIC (Cryptococcus neoformans [8]): 1 µg/mL (≈ 3.27 µM)
MIC [9]: > 128 µg/mL
MIC (Candida parapsilosis [10]): 0.5 µg/mL (≈ 1.63 µM)
MIC (Cryptococcus neoformans [11]): 2 µg/mL (≈ 6.53 µM)
MIC (Cryptococcus neoformans [12]): 2 µg/mL (≈ 6.53 µM)
MIC (Candida albicans [13]): 1 µg/mL (≈ 3.27 µM)
MIC ([Candida] auris [14]): 2 µg/mL (≈ 6.53 µM)
Activity (Cryptococcus neoformans [15]): Active
Activity (Cryptococcus neoformans [16]): 0.25 log10CFU/ml
MIC (Nakaseomyces glabratus [17]): 8 µg/mL (≈ 26.1 µM)
MIC (Cryptococcus neoformans [18]): 1 µg/mL (≈ 3.27 µM)
MIC [19]: 1 µg/mL (≈ 3.27 µM)
MIC ([Candida] auris [20]): 64 µg/mL (≈ 209 µM)
MIC [21]: > 128 µg/mL
MIC (Cryptococcus neoformans [22]): 2 µg/mL (≈ 6.53 µM)
MIC (Candida albicans [23]): > 128 µg/mL
MIC [24]: 4 µg/mL (≈ 13.1 µM)
MIC (Cryptococcus neoformans [25]): 1 µg/mL (≈ 3.27 µM)
MIC ([Candida] auris [26]): 64 µg/mL (≈ 209 µM)
MIC (Cryptococcus neoformans [27]): 2 µg/mL (≈ 6.53 µM)
MIC (Candida parapsilosis [28]): 1 µg/mL (≈ 3.27 µM)
MIC [29]: 4 µg/mL (≈ 13.1 µM)
MIC (Pichia kudriavzevii [30]): 16 µg/mL (≈ 52.2 µM)
MIC [31]: 2 µg/mL (≈ 6.53 µM)
MIC (Candida albicans [3]): 0.5 µg/mL (≈ 1.63 µM)
MIC (Pichia kudriavzevii [32]): 16 µg/mL (≈ 52.2 µM)

Cc1nc(-c2ccc3ccccc3c2)sc1-c1nnc(N2CCC[C@H]2C(N)=O)o1
MIC (Clostridioides difficile): > 64 µg/mL
MIC (Escherichia coli [1]): > 64 µg/mL
MIC (Staphylococcus aureus): > 64 µg/mL
MIC (Escherichia coli [2]): > 64 µg/mL
MIC (Candida albicans [3]): > 64 µg/mL
